Experimental data from ChEMBL document CHEMBL1145555, “Combination of virtual screening and high throughput gene profiling for identification of novel liver X receptor modulators” (2008).
Activity calls are given as the source filed them. The calls are words filed in the database; no cut-off is given here.

Tests used:
THP-1 [1] = experiment: Induction of B2M gene expression in human THP1 cells at 10 uM by array plate mRNA assay; assay type: functional
Procedure, shortened: (§1)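 Multiplex quantitative nuclease protection assay (ArrayPlate mRNA) of LXR-regulated genes, run at the same time as housekeeping genes. Compounds were tested at 10 µM alongside a negative control compound. CV% generally below 20%.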

THP-1 [2] = experiment: Induction of TBP gene expression in human THP1 cells at 10 uM using by array plate mRNA assay; assay type: functional; procedure, shortened: as §1
THP-1 [3] = experiment: Induction of NR1H2 gene expression in human THP1 cells at 10 uM by array plate mRNA assay; assay type: functional; procedure, shortened: as §1
THP-1 [4] = experiment: Induction of LXRalpha gene expression in human THP1 cells at 10 uM by array plate mRNA assay; assay type: functional; procedure, shortened: as §1
THP-1 [5] = experiment: Induction of ABCA1 gene expression in human THP1 cells at 10 uM by array plate mRNA assay; assay type: functional; procedure, shortened: as §1
THP-1 [6] = experiment: Induction of ABCG1 gene expression in human THP1 cells at 10 uM by array plate mRNA assay; assay type: functional; procedure, shortened: as §1
THP-1 [7] = experiment: Induction of APOE gene expression in human THP1 cells at 10 uM by array plate mRNA assay; assay type: functional; procedure, shortened: as §1
THP-1 [8] = experiment: Induction of SREBP1c gene expression in human THP1 cells at 10 uM by array plate mRNA assay; assay type: functional; procedure, shortened: as §1
THP-1 [9] = experiment: Induction of FASN gene expression in human THP1 cells at 10 uM by array plate mRNA assay; assay type: functional; procedure, shortened: as §1
THP-1 [10] = experiment: Induction of SCD1 gene expression in human THP1 cells at 10 uM by array plate mRNA assay; assay type: functional; procedure, shortened: as §1
THP-1 [11] = experiment: Induction of HDS11B1 gene expression in human THP1 cells at 10 uM using Array plate mRNA assay; assay type: functional; procedure, shortened: as §1
THP-1 [12] = experiment: Induction of IL6 gene expression in human THP1 cells at 10 uM by array plate mRNA assay; assay type: functional; procedure, shortened: as §1
THP-1 [13] = experiment: Induction of Cox2 gene expression in human THP1 cells at 10 uM by array plate mRNA assay; assay type: functional; procedure, shortened: as §1
THP-1 [14] = experiment: Induction of ACTB gene expression in human THP1 cells at 10 uM by array plate mRNA assay; assay type: functional; procedure, shortened: as §1
[15] = target: T1, Oxysterols receptor LXR-alpha (Homo sapiens) (UniProt Q13133); experiment: Agonist activity at human LXRalpha by SRC1 cofactor recruitment assay; assay type: functional
T1 sequence (whole entry): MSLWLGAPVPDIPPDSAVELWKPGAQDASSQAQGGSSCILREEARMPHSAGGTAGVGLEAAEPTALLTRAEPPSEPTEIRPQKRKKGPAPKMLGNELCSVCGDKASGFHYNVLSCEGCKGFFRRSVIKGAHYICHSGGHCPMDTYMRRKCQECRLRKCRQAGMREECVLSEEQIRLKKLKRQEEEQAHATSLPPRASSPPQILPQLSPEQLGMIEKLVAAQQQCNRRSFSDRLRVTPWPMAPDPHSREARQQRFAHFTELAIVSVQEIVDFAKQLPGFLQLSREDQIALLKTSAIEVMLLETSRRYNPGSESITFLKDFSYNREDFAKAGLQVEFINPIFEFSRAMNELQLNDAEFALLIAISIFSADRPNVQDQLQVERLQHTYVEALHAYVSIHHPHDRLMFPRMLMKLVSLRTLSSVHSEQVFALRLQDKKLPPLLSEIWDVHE
Procedure, shortened: (§2)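 HTRF coactivator recruitment: His-tagged human LBD (LXRα 2 nM or LXRβ 1 nM) incubated with compound, 20 nM biotin-SRC1 peptide, 5 nM streptavidin-allophycocyanin and Eu-anti-His antibody (1 nM for α, 0.5 nM for β). Incubated 1 h at room temperature with shaking. EC50 taken from the 665/615 nm time-resolved fluorescence ratio.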

[16] = target: T2, Oxysterols receptor LXR-beta (Homo sapiens) (UniProt P55055); experiment: Agonist activity at human LXRbeta by SRC1 cofactor recruitment assay; assay type: functional; procedure, shortened: as §2
T2 sequence (whole entry): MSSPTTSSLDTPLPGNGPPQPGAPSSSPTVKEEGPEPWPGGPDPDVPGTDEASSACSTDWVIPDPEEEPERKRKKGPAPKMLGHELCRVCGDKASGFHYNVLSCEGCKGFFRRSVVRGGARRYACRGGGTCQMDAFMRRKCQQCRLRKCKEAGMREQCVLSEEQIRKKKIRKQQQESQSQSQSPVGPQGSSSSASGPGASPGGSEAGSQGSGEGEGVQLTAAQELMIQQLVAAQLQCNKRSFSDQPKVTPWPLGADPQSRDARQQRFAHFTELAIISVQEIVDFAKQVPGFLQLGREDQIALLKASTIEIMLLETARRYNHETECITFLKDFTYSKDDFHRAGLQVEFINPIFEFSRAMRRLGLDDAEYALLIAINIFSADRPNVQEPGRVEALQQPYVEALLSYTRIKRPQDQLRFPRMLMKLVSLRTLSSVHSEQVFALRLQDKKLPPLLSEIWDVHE

THP-1 [17] = experiment: Induction of cholesterol efflux in human THP1 cells; assay type: functional, cell-based
Procedure, shortened: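 THP-1 cells differentiated to macrophages with 200 nM PMA for 30 h. Labelled 18 h with 0.6 µCi [1,2-3H]cholesterol plus 16 µg/mL acLDL and PMA. Treated with compound 6 h in serum-free medium with 2 mg/mL BSA, then 18 h more with 5 µg/mL apoA-I plus compound. Supernatant radioactivity expressed as fold over vehicle. Mean of triplicates, single experiment.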

HepG2 = experiment: Induction of lipogenesis in human HepG2 cells after 24 hrs; assay type: functional, cell-based
Procedure, shortened: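 HepG2 cells pretreated with compound or vehicle for 24 h, then given 1 µCi [14C]glycerol for a further 48 h. Cellular triglycerides extracted, resolved by TLC and quantified by phosphorimaging. Reported as fold induction over vehicle. Mean of triplicates, single experiment.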

SMILES	Activity (THP-1 [1])	Activity (THP-1 [2])	Activity (THP-1 [3])	Activity (THP-1 [4])	Activity (THP-1 [5])	Activity (THP-1 [6])	Activity (THP-1 [7])	Activity (THP-1 [8])	Activity (THP-1 [9])	Activity (THP-1 [10])	Activity (THP-1 [11])	Activity (THP-1 [12])	Activity (THP-1 [13])	Activity (THP-1 [14])	Activity [15]	Activity [16]	Activity (THP-1 [17])	Activity (HepG2)
O=S(=O)(c1ccccc1)N(CC(F)(F)F)c1ccc(C(O)(C(F)(F)F)C(F)(F)F)cc1 [T091317]	1.17	1.05	1.17	4.56	5.9	15.05	4.2	4.09	2.59	8.16	1.26	1.78	0.93	0.93				
C[C@H](CC[C@@H]1OC1(C)C)[C@H]1CC[C@H]2[C@@H]3CC=C4C[C@@H](O)CC[C@]4(C)[C@H]3CC[C@]12C [24(S),25-EPOXYCHOLESTEROL]	1.25	0.99	1.09	3.41	5.59	9.91	2.61	2.05	0.89	1.17	0.79	0.82	1.35	0.9				
C[C@@H]1C2Cc3ccc(O)cc3[C@]1(C)CCCN2CCc1ccccc1	1.05	1.19	1.16	3.93	4.53	13.56	3.34	4.05	1.75	4.76	1.43	0.91	1.2	0.93	Active	Active	Active	Active
O=C(O)Cc1cccc(OCCCN(Cc2cccc(C(F)(F)F)c2Cl)CC(c2ccccc2)c2ccccc2)c1	1.18	1.25	1.22	4.7	10.04	24.92	4.13	5.28	3.77	12.82	0.8	1.02	1.2	0.89				
